Data set [1] concerns the target T1, TNF receptor-associated factor 6 (Homo sapiens) (UniProt Q9Y4K3).
T1 sequence (whole entry): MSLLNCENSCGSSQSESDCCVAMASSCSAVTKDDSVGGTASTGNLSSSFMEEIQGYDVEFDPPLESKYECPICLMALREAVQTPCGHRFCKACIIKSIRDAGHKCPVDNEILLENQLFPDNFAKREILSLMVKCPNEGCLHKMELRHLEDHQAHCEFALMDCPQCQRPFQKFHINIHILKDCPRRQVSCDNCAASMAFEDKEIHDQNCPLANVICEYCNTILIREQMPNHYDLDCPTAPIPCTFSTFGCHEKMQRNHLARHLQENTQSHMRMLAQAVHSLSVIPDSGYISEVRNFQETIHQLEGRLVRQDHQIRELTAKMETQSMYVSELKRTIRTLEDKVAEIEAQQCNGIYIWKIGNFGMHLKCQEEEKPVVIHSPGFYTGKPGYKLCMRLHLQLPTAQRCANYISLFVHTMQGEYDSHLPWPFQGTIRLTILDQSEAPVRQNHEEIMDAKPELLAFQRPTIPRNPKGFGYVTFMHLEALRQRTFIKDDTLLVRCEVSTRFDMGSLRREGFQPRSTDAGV
The data set can be described thus: Inhibition of TRAF6 (unknown origin)-mediated NFkappaB activation expressed in human HeLaS3 cells harboring 3kappaB-tk-luc at 10 uM preincubated for 1 hr followed by Il1alpha-stimulation and measured after 3 hrs in presence of DTT by dual-luciferase reporter gene assay relative to control. The data set is classed as cell-based. The essentials:
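Cells co-transfected with 3κB-tk-luc and pRL-Luc (β-actin-driven renilla), cultured 1 day, then given compound (10 μM) plus DTT (30 μM) for 1 h before IL-1α (10 ng/mL) stimulation for 3 h. Dual-luciferase read-out: κB-firefly signal normalized to renilla, reported as relative NF-κB activity.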
In general terms: A reporter such as luciferase makes a cellular process visible.

The nature of data set [2]: Prodrug conversion in human HeLaS3 assessed as NpSH formation at 10 uM. Format: ADME, cell-based. The note with it: hela s3, 10 µM.
The test system of another data set is HeLa S3. Nature of the data set: Cytotoxicity against human HeLaS3 cells assessed as reduction in cell viability at 10 uM measured after 8 hrs in presence of DTT by MTT assay relative to control. The data set is classed as functional. The essentials: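 Cells treated with compound at 10 μM together with DTT (30 μM), incubated 8 h, then viability read by MTT assay; shown as activity relative to control.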
(In general: Tetrazolium dyes change colour on reduction, which living cells bring about.)

In data set [3] the target is T1, TNF receptor-associated factor 6 (Homo sapiens). Nature of the data set: Inhibition of TRAF6 (unknown origin)-mediated NFkappaB activation expressed in human HeLaS3 cells harboring 3kappaB-tk-luc at 10 uM preincubated for 1 hr followed by Il1alpha-stimulation and measured after 3 hrs by dual-luciferase reporter gene assay relative to control. The data set is classed as cell-based. The method in brief:
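Cells co-transfected with 3κB-tk-luc (triple κB site driving firefly luciferase) and pRL-Luc (β-actin promoter driving renilla luciferase), cultured 1 day, given compound (10 μM) without DTT for 1 h, then stimulated with IL-1α (10 ng/mL) for 3 h. Lysates read by dual-luciferase assay; firefly signal normalized to renilla, expressed as relative NF-κB activity.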

The source made the active and inactive calls. No cut-off for these calls is given here.

Regarding `CCCCCCCCCCCCOC(=O)Nc1cc(CNCCS)nc(CNCCS)c1`, the inhibition result in data set [1] is “inactive”.

`O=[N+]([O-])c1ccccc1SSc1ccccc1[N+](=O)[O-]`: the Drug metabolism result in data set [2] is “Metabolite_Detected”.

As for `SCCNCc1ccccn1`, the inhibition entry in data set [1] is “inactive”.

`Sc1ccccc1NCc1ccccn1`: in data set [1], the inhibition result was “inactive”.

For the compound `CN(C)c1cc(CNCCSSc2ccccc2[N+](=O)[O-])nc(CNCCSSc2ccccc2[N+](=O)[O-])c1`, the Drug metabolism result in data set [2] is reported as “Metabolite_Detected”. For the same compound, in the data set on HeLa S3, the outcome was inactive. For the same compound, the results for the inhibition in data set [3] and in data set [1] were 80% and 89%, respectively.

With `O=[N+]([O-])c1ccccc1SSCCNCc1cccc(CNCCSSc2ccccc2[N+](=O)[O-])c1`, the Drug metabolism result in data set [2] is “Metabolite_Detected”. Also, the inhibition entry in data set [1] is “inactive”.

For the compound `CN(C)c1ccnc(CNCCS)c1`, in data set [1], the inhibition entry was “inactive”.

As for `O=[N+]([O-])c1ccccc1SSCCNCc1cccc(CNCCSSc2ccccc2[N+](=O)[O-])n1`, in data set [2], the Drug metabolism result is given as “Metabolite_Detected”. Further, the inhibition was 76% in data set [3] and 84% in data set [1].

In the case of `O=[N+]([O-])c1ccccc1S`, the Activity in the data set on HeLa S3 was 24%. Besides, in data set [1], the inhibition result is “inactive”.

In the case of `O=C(CCCC[C@@H]1SC[C@@H]2NC(=O)N[C@@H]21)NCCCCCCOC(=O)Nc1cc(CNCCS)nc(CNCCS)c1`, the inhibition in data set [1] came to 78%.

Regarding `CC(C)=CCC/C(C)=C/CC/C(C)=C/COC(=O)Nc1cc(CNCCS)nc(CNCCS)c1`, the inhibition entry in data set [1] was “inactive”.

A word on the inhibition: it is the drop in the measured response relative to a control, in per cent.

The values are drawn from ChEMBL document CHEMBL4387775, “Minimum structural requirements for inhibitors of the zinc finger protein TRAF6” (Bioorg Med Chem Lett, 2019).
